# What was measured:
# [1] = Toxicity against brine shrimp; format: organism-based; conditions: artemia, in vivo
# Outline: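 Brine shrimp lethality assay run in-house following a published method. The positive standard, adriamycin, was dissolved directly in sea water and tested immediately.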
# [2] = test system: A549; assay: Cytotoxicity against human A549 cells; format: functional; conditions: read-out: ED50 (the source's name)
# Outline: (§1)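 Human tumor cell cytotoxicity run by the Purdue Cancer Center's cell culture laboratory using standard protocols, with adriamycin as the positive standard. A-549, MCF-7 and HT-29 were each tested under a separately cited protocol.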
# [3] = test system: MCF7; assay: Cytotoxicity against human MCF7 cells; format: functional; conditions: read-out: ED50 (the source's name); outline: as §1
# [4] = test system: HT-29; assay: Cytotoxicity against human HT-29 cells; format: functional; conditions: read-out: ED50 (the source's name); outline: as §1
Compound,LC50 [1] [µg/mL],EC50 [2] [µg/mL],EC50 [3] [µg/mL],EC50 [4] [µg/mL]
O=C1C[C@@H]2O[C@@H]([C@H](O)c3ccccc3)[C@@H](O)[C@@H]2O1 (relative stereo),475,85.5,49.1,> 100
COc1cccc2c1C(=O)c1c(O)c3c(c(O)c1C2=O)C[C@@](O)(C(=O)CO)C[C@@H]3O[C@H]1C[C@H](N)[C@H](O)[C@H](C)O1 [DOXORUBICIN],,0.00684,0.0177,0.00416
O=C1C=CC[C@H]([C@H](O)[C@H](O)c2ccccc2)O1 [GONIODIOL],> 500,0.122,8.27,2.45
O=C1C[C@H]2C[C@@H](O1)[C@H](O)[C@H](c1ccccc1)O2,> 500,27.2,25.4,7.38
